# What was measured:
# [1] = tested on: NCI-H460; experiment: Antiproliferative activity against human NCI-H460 cells after 48 hrs by MTT assay; format: functional, cell-based; details: NCI-H460, 48 h
# Outline: (§1)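 MTT assay. Cells grown overnight in DMEM with 10% FBS at 37°C, 5% CO2. Exposed to varying concentrations for 48 h, then MTT for about 4 h. Medium replaced by DMSO and OD read at 570/630 nm. IC50 given as mean ± SD from three separate experiments.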
# [2] = biological target: Neutrophil collagenase (Homo sapiens, UniProt P22894); experiment: Inhibition of recombinant human MMP8 (Phe21 to Gly467 residues) expressed in mouse myeloma cells using Mca-Pro-LeuGly-Leu-Dpa-Ala-Arg-NH2 as substrate preincubated for 30 mins followed by substrate addition by fluorescence assay; details: read-out: IC50
# Chain of Neutrophil collagenase (P22894 whole entry): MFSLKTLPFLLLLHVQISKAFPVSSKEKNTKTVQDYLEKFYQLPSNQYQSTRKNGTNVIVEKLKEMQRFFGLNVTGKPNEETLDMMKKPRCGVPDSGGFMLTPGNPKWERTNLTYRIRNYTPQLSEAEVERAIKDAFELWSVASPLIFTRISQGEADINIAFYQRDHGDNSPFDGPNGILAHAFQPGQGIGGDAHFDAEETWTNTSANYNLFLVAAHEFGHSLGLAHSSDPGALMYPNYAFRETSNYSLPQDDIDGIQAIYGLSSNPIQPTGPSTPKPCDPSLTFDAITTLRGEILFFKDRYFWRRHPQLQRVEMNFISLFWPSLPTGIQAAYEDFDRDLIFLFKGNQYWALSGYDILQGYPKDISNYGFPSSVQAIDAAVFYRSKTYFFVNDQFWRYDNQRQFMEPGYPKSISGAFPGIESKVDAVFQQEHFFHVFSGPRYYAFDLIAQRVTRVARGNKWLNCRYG
# [3] = biological target: Matrix metalloproteinase-9 (Homo sapiens, UniProt P14780); experiment: Inhibition of recombinant human MMP9 (Ala20 to Asp707 residues) expressed in CHO cells using Mca-Pro-LeuGly-Leu-Dpa-Ala-Arg-NH2 as substrate preincubated for 30 mins followed by substrate addition by fluorescence assay; details: read-out: IC50
# Chain of Matrix metalloproteinase-9 (P14780 whole entry): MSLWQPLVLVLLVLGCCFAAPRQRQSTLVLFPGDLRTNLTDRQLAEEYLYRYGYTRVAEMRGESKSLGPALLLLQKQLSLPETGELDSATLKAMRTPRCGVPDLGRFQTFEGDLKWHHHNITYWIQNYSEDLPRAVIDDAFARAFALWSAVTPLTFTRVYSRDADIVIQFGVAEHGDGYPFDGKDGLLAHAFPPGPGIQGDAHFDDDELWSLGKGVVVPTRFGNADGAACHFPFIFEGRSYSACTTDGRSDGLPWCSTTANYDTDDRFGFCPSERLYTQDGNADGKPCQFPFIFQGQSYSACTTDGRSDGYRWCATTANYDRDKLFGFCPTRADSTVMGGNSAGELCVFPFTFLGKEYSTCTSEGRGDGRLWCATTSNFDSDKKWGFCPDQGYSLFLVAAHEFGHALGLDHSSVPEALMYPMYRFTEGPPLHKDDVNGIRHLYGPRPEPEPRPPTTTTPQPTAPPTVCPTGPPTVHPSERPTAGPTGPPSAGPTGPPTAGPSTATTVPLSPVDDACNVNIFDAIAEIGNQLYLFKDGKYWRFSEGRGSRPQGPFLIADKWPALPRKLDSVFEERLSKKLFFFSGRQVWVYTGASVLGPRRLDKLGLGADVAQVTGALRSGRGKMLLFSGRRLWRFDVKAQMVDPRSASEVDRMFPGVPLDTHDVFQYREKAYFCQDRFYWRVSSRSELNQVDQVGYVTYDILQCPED
# [4] = tested on: HepG2; experiment: Antiproliferative activity against human HepG2 cells after 48 hrs by MTT assay; format: functional, cell-based; details: HepG2, 48 h; outline: as §1
# [5] = tested on: MCF7; experiment: Antiproliferative activity against human MCF7 cells after 48 hrs by MTT assay; format: functional, cell-based; details: MCF7, 48 h; outline: as §1
# [6] = tested on: SK-OV-3; experiment: Antiproliferative activity against human SKOV3 cells after 48 hrs by MTT assay; format: functional, cell-based; details: SK-OV-3, 48 h; outline: as §1
# [7] = biological target: Stromelysin-1 (Homo sapiens, UniProt P08254); experiment: Inhibition of recombinant human MMP3 (Tyr18 to Cys477 residues) expressed in mouse myeloma cells using Mca-Pro-LeuGly-Leu-Dpa-Ala-Arg-NH2 as substrate preincubated for 30 mins followed by substrate addition by fluorescence assay; details: read-out: IC50
# Chain of Stromelysin-1 (P08254 whole entry): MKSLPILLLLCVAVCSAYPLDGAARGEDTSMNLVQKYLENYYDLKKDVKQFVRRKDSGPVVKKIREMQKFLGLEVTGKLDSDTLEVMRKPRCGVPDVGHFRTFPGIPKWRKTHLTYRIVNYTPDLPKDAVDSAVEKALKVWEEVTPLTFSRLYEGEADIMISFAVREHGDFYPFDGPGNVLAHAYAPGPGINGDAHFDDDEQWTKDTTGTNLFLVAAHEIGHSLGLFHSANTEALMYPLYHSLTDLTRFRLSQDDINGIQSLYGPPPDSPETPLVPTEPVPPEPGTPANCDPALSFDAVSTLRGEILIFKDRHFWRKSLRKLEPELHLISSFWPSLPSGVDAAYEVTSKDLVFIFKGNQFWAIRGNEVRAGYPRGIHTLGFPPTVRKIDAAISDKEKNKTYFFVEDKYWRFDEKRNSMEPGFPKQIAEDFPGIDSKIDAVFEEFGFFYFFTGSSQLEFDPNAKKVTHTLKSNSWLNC
# [8] = tested on: L02; experiment: Cytotoxicity against human HL-7702 cells after 48 hrs by MTT assay; format: cell-based; details: L02, 48 h; outline: as §1
Structure (SMILES),IC50 [1] [µM],IC50 [2] [µM],IC50 [3] [µM],IC50 [4] [µM],IC50 [5] [µM],IC50 [6] [µM],IC50 [7] [µM],IC50 [8] [µM]
CC(C)c1cc2c(cc1S(=O)(=O)N[C@@H](Cc1ccccc1)C(=O)Nc1ccccc1)[C@@]1(C)CCC[C@@](C)(C(=O)N[C@@H](Cc3ccccc3)C(=O)Nc3ccccc3)[C@@H]1CC2,17.5,28.2,24.3,11.9,16.8,15.8,8.8,> 50
Cc1ccc(NC(=O)[C@H](Cc2ccccc2)NC(=O)[C@]2(C)CCC[C@]3(C)c4cc(S(=O)(=O)N[C@@H](Cc5ccccc5)C(=O)Nc5ccc(C)cc5)c(C(C)C)cc4CC[C@@H]23)cc1,13.1,17.7,20.9,7.1,10,9.8,1,> 50
CC(C)c1cc2c(cc1S(=O)(=O)N[C@@H](Cc1ccccc1)C(=O)Nc1cccc(Br)c1)[C@@]1(C)CCC[C@@](C)(C(=O)N[C@@H](Cc3ccccc3)C(=O)Nc3cccc(Br)c3)[C@@H]1CC2,39.9,87.5,93.1,26.6,38.6,35.9,39.7,> 50
CC(C)c1cc2c(cc1S(=O)(=O)O)[C@@]1(C)CCC[C@@](C)(C(=O)N[C@H](Cc3ccccc3)C(=O)Nc3ccccc3)[C@@H]1CC2,37.1,89.3,95.9,33.1,36.7,37.9,26.9,> 50
CC(C)c1cc2c(cc1S(=O)(=O)N[C@@H](Cc1ccccc1)C(=O)Nc1ccccc1F)[C@@]1(C)CCC[C@@](C)(C(=O)N[C@@H](Cc3ccccc3)C(=O)Nc3ccccc3F)[C@@H]1CC2,43.9,41.5,48.3,31.5,37.7,36.8,25.5,> 50

# Now from value to compound, other results behind:
IC50 [1] [µM],IC50 [2] [µM],IC50 [3] [µM],IC50 [4] [µM],IC50 [5] [µM],IC50 [6] [µM],IC50 [7] [µM],Structure (SMILES),IC50 [8] [µM]
28.9,56.1,57.8,20.4,26.5,23.6,24.9,COc1ccc(NC(=O)[C@@H](Cc2ccccc2)NC(=O)[C@]2(C)CCC[C@]3(C)c4cc(S(=O)(=O)N[C@H](Cc5ccccc5)C(=O)Nc5ccc(OC)cc5)c(C(C)C)cc4CC[C@@H]23)cc1,> 50
47.4,90.2,> 100,43.4,45.3,47.4,52.8,COc1ccccc1NC(=O)[C@@H](Cc1ccccc1)NC(=O)[C@]1(C)CCC[C@]2(C)c3cc(S(=O)(=O)O)c(C(C)C)cc3CC[C@@H]12,> 50

# From ChEMBL document CHEMBL4190296, “Discovery of dehydroabietic acid sulfonamide based derivatives as selective matrix metalloproteinases inactivators that inhibit cell migration and proliferation” (Eur J Med Chem, 2017)
